Assay results published in ChEMBL document CHEMBL1133285, “Simple bi- and tricyclic inhibitors of human steroid 5alpha-reductase” (Bioorg Med Chem Lett, 2000).

Key:
[1] = biological target: T1, 3-oxo-5-alpha-steroid 4-dehydrogenase 1 (Homo sapiens, UniProt P18405); assay: In vitro inhibitory activity against Steroid 5-alpha-reductase type I
T1 sequence (P18405 whole entry): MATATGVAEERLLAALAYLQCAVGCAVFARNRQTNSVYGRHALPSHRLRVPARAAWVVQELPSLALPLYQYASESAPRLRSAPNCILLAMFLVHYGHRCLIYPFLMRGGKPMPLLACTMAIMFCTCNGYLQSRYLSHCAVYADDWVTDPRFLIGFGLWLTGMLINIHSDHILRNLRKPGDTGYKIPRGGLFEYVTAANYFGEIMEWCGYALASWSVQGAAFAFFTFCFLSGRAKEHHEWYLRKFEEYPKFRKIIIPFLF

[2] = biological target: T2, 3-oxo-5-alpha-steroid 4-dehydrogenase 2 (Homo sapiens) (UniProt P31213); assay: In vitro inhibitory activity against Steroid 5-alpha-reductase type 2 at a concentration of 40 uM
T2 sequence (whole entry): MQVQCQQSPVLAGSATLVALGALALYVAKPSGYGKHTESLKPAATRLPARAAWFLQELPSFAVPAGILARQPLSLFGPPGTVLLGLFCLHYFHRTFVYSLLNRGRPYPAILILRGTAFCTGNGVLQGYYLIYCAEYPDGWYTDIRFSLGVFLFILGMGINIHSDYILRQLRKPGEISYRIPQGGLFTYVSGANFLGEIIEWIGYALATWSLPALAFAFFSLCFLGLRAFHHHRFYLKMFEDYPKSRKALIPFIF

[3] = biological target: T3, 3-oxo-5-alpha-steroid 4-dehydrogenase 2 (Homo sapiens, UniProt P31213); assay: In vitro inhibitory activity against Steroid 5-alpha-reductase type 2
T3 sequence (P31213 whole entry): T2 sequence (whole entry)
Procedure, shortened: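 Type 2 SR enzyme preparation, with inhibitors prepared and tested as in the type 1 assay. The mixture of labelled (80 nM) and unlabelled testosterone substrate is incubated 1 h at 37 °C. Androgens are separated by HPLC and quantified by in-line flow radioactivity detection. The assay is calibrated with known type 2 inhibitors.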

[4] = biological target: T2, 3-oxo-5-alpha-steroid 4-dehydrogenase 2 (Homo sapiens); assay: In vitro inhibitory activity against Steroid 5-alpha-reductase type 2 at a concentration of 10 uM

In the case of `CN1C(=O)CC[C@@]2(C)C1=CCc1cc(Cl)ccc12`, the IC50 [1] is reported as 120 nM.

With `CN1C(=S)CC[C@@H]2c3ccccc3CC[C@H]21` the inhibition [2] was 19.9% and the IC50 [1] was 1450 nM.

`O=C(O)c1ccc2c(c1)CCc1cc(/C=C/c3ccccc3)ccc1-2` gave an IC50 [3] of 340 nM and an IC50 [1] of 152 nM.

`CN1CC(c2ccccc2)CCC1=O` (centres undefined) showed an inhibition [2] of 13.5% and an IC50 [1] of 2480 nM.

`CN1C(=S)CC[C@@]2(C)C1=CCc1cc(Cl)ccc12` showed an inhibition [2] of 13.2% and an IC50 [1] of 377 nM.

`CN1CC(c2ccc(/N=N/c3ccccc3)cc2)CCC1=O` (centres undefined) was tested, and the IC50 [3] was 579 nM and the IC50 [1] was 302 nM.

With `CN1CC(c2ccc(Cl)cc2)CCC1=O` (centres undefined) the IC50 [1] was 1690 nM.

Compound `CN1CC(c2ccc(Cl)cc2)CCC1=S` (centres undefined) has an inhibition [2] of 14% and an IC50 [1] of 3360 nM.

`CN1CC(c2ccc(/C=C/c3ccccc3)cc2)CCC1=O` (centres undefined) gave an IC50 [3] of 617 nM and an IC50 [1] of 107 nM.

`CN1C(=S)CC[C@]2(C)c3ccc(Cl)cc3CC[C@@H]12` was tested, and the inhibition [2] was 21.6% and the IC50 [1] was 183 nM.

With `O=C(O)c1ccc2c(c1)CCc1cc(Br)ccc1-2` the inhibition [4] was 20%.
